We go through 24 compounds from ChEMBL document CHEMBL3259658, “Discovery of BI 224436, a Noncatalytic Site Integrase Inhibitor (NCINI) of HIV-1” (ACS Med Chem Lett, 2014).

Data set [1] concerns the target T1, Human immunodeficiency virus type 1 integrase (Human immunodeficiency virus 1, UniProt Q7ZJM1). Briefly: Binding affinity to HIV1 integrase by displacement assay. As to conditions: read-out: Kd(app). The essentials: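 The displacement assay against HIV-1 integrase gives the value as an apparent dissociation constant (Kd-app).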
Data set [2] concerns Human immunodeficiency virus 1. The experiment in a line: Antiviral activity against HIV1 HxB2 harboring integrase A124/T125 mutant by cell based luciferase reporter gene assay. As to conditions: Human immunodeficiency virus 1, HxB2. Type of data set: functional, organism-based. A digest of the protocol:
(§1)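 Cell-based luciferase reporter gene assay of HIV-1 replication. Virus was HxB2 (IN A124/T125), wild-type NL4.3 (T124/T125), or recombinant NL4.3 carrying IN variants A124/T125, A124/A125, N124/T125, N124/A125 or T124/A125 (T125A). EC50 is the mean of at least two experiments. Where three or more experiments were run, relative SD was 12–43%.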

For data set [3], the system named is Human immunodeficiency virus 1. Briefly: Antiviral activity against HIV1 NL4.3 harboring integrase T124/A125 mutant by cell based luciferase reporter gene assay. Type of data set: functional, organism-based. As to conditions: Human immunodeficiency virus 1, NL4.3. The essentials:
as §1

Data set [4] relates to Human immunodeficiency virus 1. The experiment in a line: Ratio of EC50 for HIV1 NL4.3 harboring integrase T124/A125 mutant to EC50 for HIV1 HxB2 harboring integrase A124/T125 mutant.
The target of data set [5] is T1, Human immunodeficiency virus type 1 integrase. The experiment in a line: Inhibition of HIV1 integrase by LTR cleavage assay.
Data set [6] is described as follows: Half life in human liver microsomes. Type of data set: ADME.
Data set [7] relates to Human immunodeficiency virus 1. Briefly: Antiviral activity against HIV1 NL4.3 harboring integrase T125A mutant by cell based luciferase reporter gene assay in presence of 50% human serum. Type of data set: functional. More on the design: reference not given here. The essentials: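 Luciferase reporter gene assay with recombinant NL4.3 carrying the IN T125A substitution. […] Each value is the mean of at least two experiments.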
A general note: A reporter such as luciferase makes a cellular process visible.

For data set [8], the system named is Human immunodeficiency virus 1. The experiment in a line: Antiviral activity against HIV1 NL4.3 harboring integrase T124/T125 mutant by cell based luciferase reporter gene assay. Type of data set: functional, organism-based. As to conditions: Human immunodeficiency virus 1, NL4.3. A digest of the protocol: as §1
Data set [9] relates to Human immunodeficiency virus 1. Briefly: Antiviral activity against HIV1 NL4.3 harboring integrase A124/T125 mutant by cell based luciferase reporter gene assay. Type of data set: functional, organism-based. As to conditions: Human immunodeficiency virus 1, NL4.3. A digest of the protocol:
as §1

Data set [10] relates to Human immunodeficiency virus 1. The experiment in a line: Antiviral activity against HIV1 NL4.3 harboring integrase A124/A125 mutant by cell based luciferase reporter gene assay. Type of data set: functional, organism-based. As to conditions: Human immunodeficiency virus 1, NL4.3. The essentials:
as §1

For data set [11], the system named is Human immunodeficiency virus 1. Briefly: Antiviral activity against HIV1 NL4.3 harboring integrase N124/T125 mutant by cell based luciferase reporter gene assay. Type of data set: functional, organism-based. The following applies: Human immunodeficiency virus 1, NL4.3. The essentials: as §1
Data set [12] concerns Human immunodeficiency virus 1. Briefly: Antiviral activity against HIV1 NL4.3 harboring integrase N124/A125 mutant by cell based luciferase reporter gene assay. Type of data set: functional, organism-based. As to conditions: Human immunodeficiency virus 1, NL4.3. The essentials: as §1
The nature of data set [13]: Half life in rat liver microsomes. Type of data set: ADME. On the technique in general: Microsomes from liver hold many membrane-bound enzymes, among them those of drug oxidation.
The nature of data set [14]: Apparent permeability across human Caco2 cells. Type of data set: ADME, cell-based. The following applies: Caco-2. In general terms: Caco-2 monolayers are a common model of the intestinal barrier.
For a further data set, the target named is Cytochrome P450 3A4 (Homo sapiens, UniProt P08684). The experiment in a line: Inhibition of CYP3A4 (unknown origin). Type of data set: ADME.
Sequence of Cytochrome P450 3A4 (P08684 whole entry): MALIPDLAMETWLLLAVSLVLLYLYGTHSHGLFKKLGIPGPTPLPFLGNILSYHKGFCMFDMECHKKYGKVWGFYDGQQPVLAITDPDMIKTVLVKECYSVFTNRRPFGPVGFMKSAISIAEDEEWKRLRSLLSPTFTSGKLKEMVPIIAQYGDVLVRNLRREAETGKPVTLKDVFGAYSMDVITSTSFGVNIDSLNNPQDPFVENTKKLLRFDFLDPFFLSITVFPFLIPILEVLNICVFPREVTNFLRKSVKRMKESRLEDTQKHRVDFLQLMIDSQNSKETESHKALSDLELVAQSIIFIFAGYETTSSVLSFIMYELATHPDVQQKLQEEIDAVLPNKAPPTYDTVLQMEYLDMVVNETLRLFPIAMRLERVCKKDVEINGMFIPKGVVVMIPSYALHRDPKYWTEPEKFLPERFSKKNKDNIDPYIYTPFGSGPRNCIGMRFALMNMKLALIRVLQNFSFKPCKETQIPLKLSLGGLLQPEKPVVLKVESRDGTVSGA
The next data set deals with Cytochrome P450 2D6 (Homo sapiens, UniProt P10635). Briefly: Inhibition of CYP2D6 (unknown origin). Type of data set: ADME.
Sequence of Cytochrome P450 2D6 (P10635 whole entry): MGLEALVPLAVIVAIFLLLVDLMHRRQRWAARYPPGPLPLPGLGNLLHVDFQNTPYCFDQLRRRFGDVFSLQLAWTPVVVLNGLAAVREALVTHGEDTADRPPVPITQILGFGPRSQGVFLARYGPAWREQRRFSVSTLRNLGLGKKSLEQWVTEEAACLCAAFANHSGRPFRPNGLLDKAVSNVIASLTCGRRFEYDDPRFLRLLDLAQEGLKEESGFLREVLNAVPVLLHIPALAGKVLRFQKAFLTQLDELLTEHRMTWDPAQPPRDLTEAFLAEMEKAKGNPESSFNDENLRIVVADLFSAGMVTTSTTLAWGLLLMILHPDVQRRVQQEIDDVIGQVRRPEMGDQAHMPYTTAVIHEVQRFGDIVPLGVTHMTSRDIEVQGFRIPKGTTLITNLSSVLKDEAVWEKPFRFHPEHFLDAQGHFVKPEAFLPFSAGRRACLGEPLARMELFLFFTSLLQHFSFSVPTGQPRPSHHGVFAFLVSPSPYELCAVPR
Data set [15] in a line: Solubility of the compound at pH 6.8. Type of data set: physicochemical. As to conditions: buffer. A digest of the protocol: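 Solubility was measured at pH 6.8 on the amorphous powder form of the compound.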
Data set [16] can be described thus: Half life in rat at 0.2 mg/kg, iv and 0.4 mg/kg, po. Type of data set: ADME, organism-based. The following applies: in vivo.
A short description of data set [17]: Oral bioavailability in rat at 0.4 mg/kg. Type of data set: ADME, organism-based. As to conditions: in vivo.

T1 sequence (Q7ZJM1 whole entry): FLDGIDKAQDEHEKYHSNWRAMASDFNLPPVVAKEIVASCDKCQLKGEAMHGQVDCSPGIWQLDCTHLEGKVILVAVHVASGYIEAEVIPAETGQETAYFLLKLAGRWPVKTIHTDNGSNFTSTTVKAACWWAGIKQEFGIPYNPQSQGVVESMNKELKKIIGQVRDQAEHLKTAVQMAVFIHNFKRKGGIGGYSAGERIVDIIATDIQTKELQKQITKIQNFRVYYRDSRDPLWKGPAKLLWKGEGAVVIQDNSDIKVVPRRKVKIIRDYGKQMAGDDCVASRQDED

For orientation: EC50 means the concentration that produces a half-maximal response. Turning to `Cc1nc2ccc(Br)cc2c(-c2ccc(Cl)cc2)c1[C@H](OC(C)(C)C)C(=O)O`, in [1], the Kd was 150 nM. The EC50 was found to be 78 nM in data set [2] and 610 nM in data set [3]. In [4], the “Ratio EC50” value was 8.
In general, IC50 refers to the concentration that inhibits the measured activity by half. In turn, `CCCC(C(=O)O)c1c(C)nc2ccc(Br)cc2c1-c1ccc(Cl)cc1` (configuration not stated) returned an IC50 in data set [5] of 77 nM. The midpoint of the response in [2], the EC50, lay at 920 nM.
In [5], `Cc1nc2ccc(Br)cc2c(-c2ccc(Cl)cc2)c1C(C)C(=O)O` (configuration not stated) came in with an IC50 of 310 nM. In addition, in data set [2], the EC50 came to 13000 nM.
As to `Cc1nc2ccc(Br)cc2c(-c2ccc(Cl)cc2)c1CC(=O)O`, the IC50 in data set [5] was 270 nM. The compound further gave an EC50 in data set [2] of 16000 nM.
As usually defined, the half-life is how long it takes for the measured level to halve. Turning to `Cc1ccc2c(-c3ccc(Cl)cc3)c([C@H](OC(C)(C)C)C(=O)O)c(C)nc2c1`, in data set [1], the Kd worked out at 40 nM. The EC50 in data set [2] was found to be 13 nM; in data set [3], 130 nM. Also, the half-life in data set [6] stood at 0.417 h. For the same compound, the “fold change (FC)” value in [7] is on record as 25.
In the case of `Cc1ccc2c(-c3ccc4c(c3)CCCO4)c([C@H](OC(C)(C)C)C(=O)O)c(C)nc2c1`, the concentration for a half-maximal effect (EC50) turned out to be 7 nM in data set [2] and 22 nM in [3]. Also, the half-life in [6] was determined as 1.1 h. Moreover, the “fold change (FC)” value in [7] is 66.
For `Cc1ccc2c(-c3ccc4c(c3Cl)CCCO4)c([C@H](OC(C)(C)C)C(=O)O)c(C)nc2c1`, the EC50 amounted to 2 nM in data set [2] and 22 nM in data set [3]. Also, the “fold change (FC)” value in data set [7] is given as 83.
Take `CO[C@H](C(=O)O)c1c(C)nc2ccc(Br)cc2c1-c1ccc(Cl)cc1`: the Kd in data set [1] was 4700 nM. The compound further showed an IC50 in data set [5] of 28 nM. Further, the EC50 in data set [2] was determined as 450 nM.
For orientation: Papp means a coefficient for how fast a substance crosses the barrier. A word on the solubility: it is the dissolved amount per volume that the medium holds. As a reminder, the bioavailability is dose-corrected exposure relative to a reference, in per cent. For `Cc1nc2ccccc2c(-c2ccc3c4c(ccnc24)CCO3)c1[C@H](OC(C)(C)C)C(=O)O` [BI-224436], the EC50 in data set [2], in [8], in data set [9], in [10], in data set [11] and in data set [12] was 11 nM each time. In addition, the half-life in data set [6] was 3.5 h; in [13] it was more than 5 h; in data set [16], 8.8 h. Further, the “fold change (FC)” value in data set [7] came out at 2.1. The Papp in data set [14] stood at 14 ×10⁻⁶ cm/s. In addition, the IC50 was 23000 nM on Cytochrome P450 3A4 and more than 30000 nM at Cytochrome P450 2D6. For the same compound, the solubility in data set [15] is more than 850 µg/mL. Also, the bioavailability in data set [17] was 54%.
Take `Cc1nc2cc(F)ccc2c(-c2ccc(Cl)cc2)c1[C@H](OC(C)(C)C)C(=O)O`: the Kd in [1] is 68 nM. Moreover, the concentration for a half-maximal effect (EC50) in data set [2] worked out at 26 nM; in [3], 91 nM.
The like results for `Cc1nc2ccccc2c(-c2ccc(Cl)cc2)c1[C@H](OC(C)(C)C)C(=O)O` were, in that order, 49 nM, 23 nM and 110 nM.
In data set [3], `Cc1ccc2c(-c3ccc4c(c3Cl)NCCO4)c([C@H](OC(C)(C)C)C(=O)O)c(C)nc2c1` registered a 50% effective concentration (EC50) of 29 nM. For the same compound, in [6], the half-life amounted to 1.08 h. In [7], the “fold change (FC)” value is 15.
In [5], `Cc1ccc(-c2c(CC(=O)O)c(C)nc3ccc(Br)cc23)cc1` displayed an IC50 of 350 nM. The compound further displayed a 50% effective concentration (EC50) in data set [2] of 20000 nM.
In turn, `Cc1nc2ccc(Br)cc2c(-c2ccccc2)c1CC(=O)O` showed an EC50 in data set [2] of more than 33000 nM.
In data set [5], `CO[C@@H](C(=O)O)c1c(C)nc2ccc(Br)cc2c1-c1ccc(Cl)cc1` registered a half-inhibitory concentration (IC50) of 3100 nM. In data set [2], this compound came in with an EC50 of 47000 nM.
Consider `Cc1nc2ccc(Cl)cc2c(-c2ccccc2)c1CC(=O)O`, for which the 50% effective concentration (EC50) in [2] is more than 40000 nM.
As for `Cc1nc2ccc(F)cc2c(-c2ccc(Cl)cc2)c1[C@H](OC(C)(C)C)C(=O)O`, in data set [1], the Kd came to 61 nM. Also, the EC50 in [2] is 28 nM; in [3], 70 nM.
`Cc1ccc2nc(C)c([C@H](OC(C)(C)C)C(=O)O)c(-c3ccc(Cl)cc3)c2c1`: the Kd in data set [1] was 48 nM. Moreover, the concentration for a half-maximal effect (EC50) worked out at 27 nM in data set [2] and 160 nM in [3].
As for `Cc1ccc2c(-c3cccc4cccnc34)c([C@H](OC(C)(C)C)C(=O)O)c(C)nc2c1`, the concentration giving a half-maximal response (EC50) in data set [2] is 34 nM; in data set [3] it was 300 nM. The half-life in data set [6] was more than 5 h. Further, the “fold change (FC)” value in data set [7] is recorded as 4.
On to `Cc1ccc2c(-c3ccc4c5c(ccnc35)CCO4)c([C@H](OC(C)(C)C)C(=O)O)c(C)nc2c1`, for which the concentration giving a half-maximal response (EC50) in [2] stood at 6 nM; in [3], 21 nM. The half-life in data set [6] came to 3.5 h. Moreover, the “fold change (FC)” value in data set [7] is 4.7.
Regarding `Cc1nc2ccccc2c(-c2ccc(Cl)cc2)c1CC(=O)O`, the EC50 in data set [2] was more than 43000 nM.
For `Cc1nc2cc(Cl)ccc2c(-c2ccc(Cl)cc2)c1[C@H](OC(C)(C)C)C(=O)O`, the Kd in data set [1] came to 140 nM. Further, the values for the EC50 in [2] and in data set [3] were 31 nM and 120 nM, respectively.
As to `COC(C(=O)O)c1c(C)nc2ccc(Br)cc2c1-c1ccc(Cl)cc1` (configuration not stated), 40 nM corresponded to half-maximal inhibition in data set [5] (IC50). The EC50 in data set [2] amounted to 990 nM.
Regarding `Cc1nc2ccc(Br)cc2c(-c2ccc(Cl)cc2)c1[C@H](OC(C)C)C(=O)O`, in [1], the Kd was 280 nM. For the same compound, a half-maximal response in [2] (EC50) required 130 nM.
